In ChEMBL document CHEMBL1149101, “New antibacterial agents derived from the DNA gyrase inhibitor cyclothialidine” (J Med Chem, 2004):
≈ marks a conversion by molar mass, not a printed value.

Columns and labels:
[1] = test system: Stenotrophomonas maltophilia; experiment: Minimum inhibitory concentration against Xanthomonas maltophilia AC739; format: functional
In short: (§1)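 NCCLS agar dilution on Mueller–Hinton agar, compound incorporated into melted medium at 50 °C. Inoculum about 10⁴ CFU/spot from diluted overnight cultures, multipoint-applied.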

[2] = Range for minimum inhibitory concentration against Enterococcus faecium; 2-8; format: functional
Staphylococcus aureus [3] = experiment: In vivo effective dose was determined in septicaemic mice (Staphylococcus aureus Smith) when administration iv; format: functional
In short: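 Compound given iv as a gelatine microsuspension at 1 and 3 h post-challenge, 5 mice per group. ED50 (mg/kg) from day-4 survival by probit analysis.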

Enterococcus faecalis [4] = experiment: Minimum inhibitory concentration against Enterococcus faecalis; format: functional
In short: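 Agar dilution per NCCLS on Mueller–Hinton agar, strain E. faecalis 6 (listed as S. faecalis 6). Compound incorporated into melted medium at 50 °C just before pouring plates. Inoculum about 10⁴ CFU/spot from diluted overnight culture, applied with multipoint inoculator.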

[5] = test system: Staphylococcus epidermidis; experiment: Minimum inhibitory concentration against Staphylococcus epidermidis 16/2; format: functional; in short: as §1
[6] = Range for minimum inhibitory concentration against Enterococcus faecalis;4-8; format: functional
Enterococcus faecalis [7] = experiment: Minimum inhibitory concentration against Enterococcus faecalis 6; format: functional; in short: as §1
Escherichia coli = experiment: Minimum inhibitory concentration against Escherichia coli 25922; format: functional; in short: as §1
Staphylococcus aureus [8] = experiment: Minimum inhibitory concentration against Staphylococcus aureus ATCC 25923; format: functional; in short: as §1
Streptococcus pyogenes = experiment: Minimum inhibitory concentration against Streptococcus pyogenes b15
Staphylococcus aureus [9] = experiment: Minimum inhibitory concentration against Staphylococcus aureus Smith; format: functional; in short: as §1
[10] = target: T1, DNA gyrase (Escherichia coli) (UniProt P0AES6+P0AES4)
HeLa = experiment: Cytotoxicity in HeLa cells; format: cell-based
Staphylococcus aureus [11] = experiment: Minimum inhibitory concentration against Staphylococcus aureus; format: functional
[12] = Range for minimum inhibitory concentration against Staphylococcus aureus; 0.5->[…]; format: functional
[13] = Range for minimum inhibitory concentration against Staphylococcus aureus 0.5->[…]; format: functional
Micrococcus luteus = experiment: Minimum inhibitory concentration against Micrococcus luteus ATCC 8340; format: functional
In short: (§2)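 Agar dilution per NCCLS in BB2 agar + 1% Isovitalex + 7.5% sheep blood + menadione, compound added to melted medium at 50 °C. About 10⁴ CFU/spot from diluted overnight cultures, multipoint-inoculated.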

Neisseria meningitidis = experiment: Minimum inhibitory concentration against Neisseria meningitides 69480; format: functional; in short: as §2
Staphylococcus aureus [14] = experiment: Minimum inhibitory concentration against Staphylococcus aureus 887; format: functional; in short: as §2
[15] = Range for minimum inhibitory concentration against Staphylococcus aureus; 0.06->64; format: functional
[16] = target: T1, DNA gyrase (Escherichia coli); experiment: Maximum noneffective concentration against Escherichia coli DNA gyrase; format: protein-complex assay
In short: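 Gyrase A2B2 complex reconstituted from equimolar subunits (25 °C, 0.5 h). Relaxed pUC18 DNA incubated with enzyme at 37 °C for 0.5 h, compound 0.001–100 μg/mL. Products resolved on 0.8% agarose gel. MNEC, read visually, is the highest concentration still allowing complete plasmid supercoiling.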

[17] = Range for minimum inhibitory concentration against Staphylococcus aureus; 0.5-2; format: functional
[18] = Range for minimum inhibitory concentration against Enterococcus faecalis; 1-4; format: functional
Mus musculus = species: Mus musculus; experiment: Percentage of binding to the mice plasma protein was determined; format: functional
[19] = Minimum inhibitory concentration against Enterococcus faecalis
[20] = Range for minimum inhibitory concentration against Staphylococcus aureus; 4->64; format: functional
[21] = Staphylococcus aureus, ATCC 25923, read-out: MIC
[22] = Streptococcus pyogenes, read-out: MIC
[23] = Staphylococcus aureus, read-out: MIC

**Q.** With `CO[C@@H]1[C@@H](OC(N)=O)[C@@H](O)[C@H](Oc2ccc3c(O)c(NC(=O)c4ccc(O)c(CC=C(C)C)c4)c(=O)oc3c2C)OC1(C)C` [NOVOBIOCIN] as the molecule, how does the MIC [1] read?
**A.** > 64 µg/mL

**Q.** And the Range [2]?
**A.** 8 µg/mL

**Q.** And the ED50 (Staphylococcus aureus [3])?
**A.** 3 mg/kg

**Q.** And the MIC50 (Enterococcus faecalis [4])?
**A.** 4 µg/mL (≈ 6.53 µM)

**Q.** What about the MIC90 (Enterococcus faecalis [4]) of the same molecule?
**A.** 8 µg/mL (≈ 13.1 µM)

**Q.** What about the MIC [5] of the same molecule?
**A.** 0.25 µg/mL (≈ 0.408 µM)

**Q.** What about the Range [6] of the same molecule?
**A.** 8 µg/mL

**Q.** What about the MIC (Enterococcus faecalis [7]) of the same molecule?
**A.** 4 µg/mL (≈ 6.53 µM)

**Q.** What about the MIC (Escherichia coli) of the same molecule?
**A.** > 64 µg/mL

**Q.** And the MIC (Staphylococcus aureus [8]; [21])?
**A.** 0.25 µg/mL (≈ 0.408 µM)

**Q.** What about the MIC (Streptococcus pyogenes; [22]) of the same molecule?
**A.** 1 µg/mL (≈ 1.63 µM)

**Q.** What about the MIC (Staphylococcus aureus [9]; [23]) of the same molecule?
**A.** 0.12 µg/mL (≈ 0.196 µM)

**Q.** Which results are given for `COc1cc(O)c2c(c1C)C(=O)O[C@H](CO)CCC/C(S)=N/[C@H](c1nc(C)no1)CSC2`?
**A.** MIC [1]: 4 µg/mL (≈ 8.31 µM); ED50 (Staphylococcus aureus [3]): 8.5 mg/kg; MIC [5]: < 0.12 µg/mL; MIC (Enterococcus faecalis [7]): 0.5 µg/mL (≈ 1.04 µM); MIC (Escherichia coli): > 64 µg/mL; MNEC [10]: 0.005 µg/mL; MIC (Staphylococcus aureus [8]; [21]): 0.5 µg/mL (≈ 1.04 µM); MIC (Streptococcus pyogenes; [22]): 0.5 µg/mL (≈ 1.04 µM); MIC (Staphylococcus aureus [9]; [23]): 0.5 µg/mL (≈ 1.04 µM)

**Q.** For `COC(=O)[C@@H]1CSCc2c(O)cc(OC)c(C)c2C(=O)OCCCCC(=O)N1`, which MIC [1] is on record?
**A.** 16 µg/mL (≈ 38.9 µM)

**Q.** What about the MIC [5] of the same molecule?
**A.** 1 µg/mL (≈ 2.43 µM)

**Q.** And the MIC (Enterococcus faecalis [7])?
**A.** 4 µg/mL (≈ 9.72 µM)

**Q.** What about the MIC (Escherichia coli) of the same molecule?
**A.** > 64 µg/mL

**Q.** What about the MNEC [10] of the same molecule?
**A.** 0.05 µg/mL

**Q.** And the IC50 (HeLa)?
**A.** > 50 µg/mL

**Q.** And the MIC (Staphylococcus aureus [8])?
**A.** 4 µg/mL (≈ 9.72 µM)

**Q.** And the MIC (Staphylococcus aureus [8]; [21])?
**A.** 4 µg/mL (≈ 9.72 µM)

**Q.** And the MIC (Streptococcus pyogenes; [22])?
**A.** 4 µg/mL (≈ 9.72 µM)

**Q.** And the MIC (Staphylococcus aureus [9])?
**A.** 2 µg/mL (≈ 4.86 µM)

**Q.** What about the MIC (Staphylococcus aureus [9]; [23]) of the same molecule?
**A.** 2 µg/mL (≈ 4.86 µM)

**Q.** With `CC[C@H]1OC(=O)[C@H](C)[C@@H](O[C@H]2C[C@@](C)(OC)[C@@H](O)[C@H](C)O2)[C@H](C)[C@@H](O[C@@H]2O[C@H](C)C[C@H](N(C)C)[C@H]2O)[C@](C)(O)C[C@@H](C)C(=O)[C@H](C)[C@@H](O)[C@]1(C)O` [ERYTHROMYCIN] as the molecule, how does the MIC50 (Staphylococcus aureus [11]) read?
**A.** > 16 µg/mL

**Q.** What about the MIC90 (Staphylococcus aureus [11]) of the same molecule?
**A.** > 16 µg/mL

**Q.** And the Range [12]?
**A.** 16 µg/mL

**Q.** Which MIC50 (Staphylococcus aureus [11]) does the source give for `O=C(O)c1cn(C2CC2)c2cc(N3CCNCC3)c(F)cc2c1=O` [CIPROFLOXACIN] here?
**A.** 0.5 µg/mL (≈ 1.51 µM)

**Q.** And the MIC90 (Staphylococcus aureus [11])?
**A.** > 16 µg/mL

**Q.** What about the Range [12] of the same molecule?
**A.** 16 µg/mL

**Q.** Which MIC50 (Staphylococcus aureus [11]) does the source give for `CN(C)[C@@H]1C(O)=C(C(N)=O)C(=O)[C@@]2(O)C(O)=C3C(=O)c4c(O)cccc4[C@@](C)(O)[C@H]3C[C@@H]12` [TETRACYCLINE] here?
**A.** > 16 µg/mL

**Q.** What about the MIC90 (Staphylococcus aureus [11]) of the same molecule?
**A.** > 16 µg/mL

**Q.** What about the Range [13] of the same molecule?
**A.** 16 µg/mL

**Q.** What does the source list for `COC(=O)[C@@H]1CSCc2c(O)cc(O)c(C)c2C(=O)OCC(NC(=O)OC(C)(C)C)C(=O)N1` (stereo partly specified)?
**A.** MIC [1]: > 64 µg/mL; MIC (Micrococcus luteus): 16 µg/mL (≈ 33 µM); MIC [5]: 64 µg/mL (≈ 132 µM); MIC (Neisseria meningitidis): 16 µg/mL (≈ 33 µM); MIC (Enterococcus faecalis [7]): 64 µg/mL (≈ 132 µM); MIC (Escherichia coli): > 64 µg/mL; MNEC [10]: 0.2 µg/mL; MIC (Staphylococcus aureus [8]; [21]): > 64 µg/mL; MIC (Staphylococcus aureus [14]): > 64 µg/mL; MIC (Streptococcus pyogenes): 64 µg/mL (≈ 132 µM); MIC (Streptococcus pyogenes; [22]): 32 µg/mL (≈ 66 µM); MIC (Staphylococcus aureus [9]; [23]): 128 µg/mL (≈ 264 µM)

**Q.** Which MIC50 (Staphylococcus aureus [11]) does the source give for `C[C@@H](O)[C@H]1C(=O)N2C(C(=O)O)=C(SCCNC=N)C[C@H]12` [IMIPENEM ANHYDROUS] here?
**A.** 4 µg/mL (≈ 13.4 µM)

**Q.** What about the MIC90 (Staphylococcus aureus [11]) of the same molecule?
**A.** 16 µg/mL (≈ 53.4 µM)

**Q.** What about the Range [15] of the same molecule?
**A.** 64 µg/mL

**Q.** What does the source list for `COC(=O)[C@@H]1CSCc2c(O)cc(OC)c(C)c2C(=O)OCCC(=O)N1`?
**A.** MIC [1]: > 64 µg/mL; MIC (Micrococcus luteus): 16 µg/mL (≈ 41.7 µM); MNEC [16]: 0.5 µg/mL; MIC [5]: 8 µg/mL (≈ 20.9 µM); MIC (Neisseria meningitidis): 32 µg/mL (≈ 83.5 µM); MIC (Enterococcus faecalis [7]): > 64 µg/mL; MIC (Escherichia coli): > 64 µg/mL; MNEC [10]: 0.25 µg/mL; MIC (Staphylococcus aureus [8]): 64 µg/mL (≈ 167 µM); MIC (Staphylococcus aureus [8]; [21]): > 64 µg/mL; MIC (Staphylococcus aureus [14]): > 64 µg/mL; MIC (Staphylococcus aureus [9]; [23]): 64 µg/mL (≈ 167 µM)

**Q.** What does the source list for `CN[C@H](CC(C)C)C(=O)N[C@H]1C(=O)N[C@@H](CC(N)=O)C(=O)N[C@H]2C(=O)N[C@H]3C(=O)N[C@H](C(=O)N[C@H](C(=O)O)c4cc(O)cc(O)c4-c4cc3ccc4O)[C@H](O)c3ccc(c(Cl)c3)Oc3cc2cc(c3O[C@@H]2O[C@H](CO)[C@@H](O)[C@H](O)[C@H]2O[C@H]2C[C@](C)(N)[C@H](O)[C@H](C)O2)Oc2ccc(cc2Cl)[C@H]1O` [VANCOMYCIN]?
**A.** Range [17]: 2 µg/mL; Range [18]: 4 µg/mL; MIC [1]: > 64 µg/mL; ED50 (Staphylococcus aureus [3]): 1.5 mg/kg; MIC50 (Enterococcus faecalis [4]): 2 µg/mL (≈ 1.38 µM); MIC50 (Staphylococcus aureus [11]): 1 µg/mL (≈ 0.69 µM); MIC90 (Staphylococcus aureus [11]): 2 µg/mL (≈ 1.38 µM); Activity (Mus musculus): 25%; MIC (Escherichia coli): > 64 µg/mL; MIC90 [19]: 4 µg/mL (≈ 2.76 µM)

**Q.** With `COc1cccc(OC)c1C(=O)N[C@@H]1C(=O)N2[C@@H]1SC(C)(C)[C@@H]2C(=O)O` [METHICILLIN] as the molecule, how does the MIC50 (Staphylococcus aureus [11]) read?
**A.** 32 µg/mL (≈ 84.1 µM)

**Q.** What about the MIC90 (Staphylococcus aureus [11]) of the same molecule?
**A.** > 64 µg/mL

**Q.** What about the Range [20] of the same molecule?
**A.** 64 µg/mL
